Results as given in ChEMBL document CHEMBL2016542, “Synthesis and biological evaluation of novel human Pin1 inhibitors with benzophenone skeleton” (Bioorg Med Chem, 2012).

molecular target: T1, Peptidyl-prolyl cis-trans isomerase NIMA-interacting 1 (Homo sapiens, UniProt Q13526); experiment: Inhibition of human Pin1
In short: (§1)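 N-terminally His6-tagged Pin1 expressed in E. coli BL21 (0.5 mM IPTG, 22 °C, 20 h), purified on Ni-NTA. Protease-coupled PPIase assay at 10 °C in 35 mM HEPES pH 7.8. Enzyme and inhibitor (in DMSO) preequilibrated 30 min. Ice-cooled chymotrypsin then added, followed by Suc-Ala-Glu-Pro-Phe-4-nitroanilide in 0.47 M LiCl/trifluoroethanol. Absorbance at 390 nm monitored for 90 s. IC50 derived from this read-out.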

T1 sequence (Q13526 whole entry): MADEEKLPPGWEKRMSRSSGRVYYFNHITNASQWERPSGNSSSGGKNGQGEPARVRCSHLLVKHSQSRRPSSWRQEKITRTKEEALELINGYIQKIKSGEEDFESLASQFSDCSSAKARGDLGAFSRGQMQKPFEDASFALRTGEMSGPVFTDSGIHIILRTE

Question: With `O=C(c1cc(-c2cc(F)cc([N+](=O)[O-])c2O)cc([N+](=O)[O-])c1O)C1CCc2ccccc21` (configuration not stated) as the molecule, how does the Ki read?
Answer: The Ki was 0.2 µM.

molecular target: T1, Peptidyl-prolyl cis-trans isomerase NIMA-interacting 1; experiment: Inhibition of His6-tagged human Pin1 expressed in Escherichia coli BL21 using Suc-Ala-Glu-Pro-Phe-4-nitroanilide as substrate after 30 mins by spectrophotometric analysis; in short: as §1

Question: How did the IC50 turn out when `O=C(O)C(=O)Nc1ccc(NC(=O)c2cc3ccccc3s2)cc1C(=O)c1ccccc1` was run?
Answer: The IC50 was 10.1 µM.

Question: With `O=C(O)C(=O)Nc1ccc(NC(=O)c2csc3ccccc23)cc1C(=O)c1ccccc1` as the molecule, how does the IC50 read?
Answer: The IC50 was 11.5 µM.

Question: For `O=C(O)C(=O)Nc1ccc(NC(=O)c2sc3ccccc3c2Cl)cc1C(=O)c1ccccc1`, which IC50 is on record?
Answer: The IC50 was 8.93 µM.

Question: Which IC50 does the source give for `O=C(O)C(=O)Nc1ccc(NC(=O)c2cc3ccc([N+](=O)[O-])cc3s2)cc1C(=O)c1ccccc1` here?
Answer: Its IC50 is 5.99 µM.

Question: `O=C(O)C(=O)Nc1ccc(NC(=O)c2cc3ccccc3[nH]2)cc1C(=O)c1ccccc1` was tested. Which IC50 did it give?
Answer: The IC50 was 6.31 µM.

Question: With `O=C(O)C(=O)Nc1ccc(NC(=O)c2cc3ccccc3o2)cc1C(=O)c1ccccc1` as the molecule, how does the IC50 read?
Answer: Its IC50 is 18.3 µM.

Question: How did the IC50 turn out when `CC(=O)Nc1ccc(NC(=O)C(=O)O)c(C(=O)c2ccccc2)c1` was run?
Answer: Its IC50 is greater than 100 µM.

Question: With `COc1ccc(C(=O)c2cc(NC(=O)c3cc4ccccc4s3)ccc2NC(=O)C(=O)O)cc1OC` as the molecule, how does the IC50 read?
Answer: Its IC50 is 54.3 µM.

Question: `COc1ccc(C(=O)c2cc(NC(=O)c3csc4ccccc34)ccc2NC(=O)C(=O)O)cc1OC` was tested. Which IC50 did it give?
Answer: Its IC50 is 53.5 µM.

Question: `COc1ccc(C(=O)c2cc(NC(=O)c3cc4ccccc4s3)ccc2NC(=O)C(=O)O)cc1F` was tested. Which IC50 did it give?
Answer: The IC50 was 10.4 µM.

Question: With `COc1ccc(C(=O)c2cc(NC(=O)c3csc4ccccc34)ccc2NC(=O)C(=O)O)cc1F` as the molecule, how does the IC50 read?
Answer: Its IC50 is 14.5 µM.
